These results are taken from ChEMBL document CHEMBL6182834, “Dual EGFR and telomerase inhibitory potential of new triazole tethered Schiff bases endowed with apoptosis: design, synthesis, and biological assessments” (RSC Med Chem, 2025).

Data set [1] can be described thus: Cytotoxicity against HSF cells assessed as growth inhibition at 100 ug/mL incubated for 48 hrs by SRB assay relative to control. The conditions noted are these: human, at 100 µg/mL, read-out: GI. The data set is classed as toxicity, cell-based. The procedure, abridged: (§1)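 SRB assay: cells seeded at 3×10^3/well, allowed 24 h to attach, then exposed to 100 µg/mL for 48 h, three wells per concentration, DMSO 1% v/v vehicle control. Cells fixed with 20% trichloroacetic acid and stained with 0.4% SRB, then OD read at 570 nm. Survival fraction taken as treated OD/control OD.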
A general note: In SRB staining, fixed cells bind dye roughly in proportion to their protein.

Data set [2] concerns A-375. As to the kind of experiment: Antiproliferative activity against human A-375 cells assessed as growth inhibition at 100 ug/mL incubated for 48 hrs by SRB assay relative to control. The data set is classed as functional. The settings on record: read-out: GI. The procedure, abridged:
as §1

The subject of data set [3] is Huh-7. Nature of the data set: Antiproliferative activity against human Huh-7 cells assessed as growth inhibition at 100 ug/mL incubated for 48 hrs by SRB assay relative to control. The data set is classed as functional. The settings on record: read-out: GI. The method in brief:
as §1

Data set [4] deals with MDA-MB-468. Nature of the data set: Antiproliferative activity against human MDA-MB-468 cells assessed as growth inhibition at 100 ug/mL incubated for 48 hrs by SRB assay relative to control. The data set is classed as functional. The conditions noted are these: read-out: GI. The procedure, abridged:
as §1

The subject of data set [5] is Caco-2. As to the kind of experiment: Antiproliferative activity against human Caco-2 cells assessed as growth inhibition at 100 ug/mL incubated for 48 hrs by SRB assay relative to control. The data set is classed as functional. The conditions noted are these: read-out: GI. The method in brief: as §1
The subject of data set [6] is FaDu. As to the kind of experiment: Antiproliferative activity against human FaDu cells assessed as growth inhibition at 100 ug/mL incubated for 48 hrs by SRB assay relative to control. The data set is classed as functional. The conditions noted are these: read-out: GI. The procedure, abridged:
as §1

The subject of data set [7] is MG-63. As to the kind of experiment: Antiproliferative activity against human MG-63 cells assessed as growth inhibition at 100 ug/mL incubated for 48 hrs by SRB assay relative to control. The conditions noted are these: read-out: GI. The data set is classed as functional. The method in brief:
as §1

Data set [8] concerns HeLa. As to the kind of experiment: Antiproliferative activity against human HeLa cells assessed as growth inhibition at 100 ug/mL incubated for 48 hrs by SRB assay relative to control. The settings on record: read-out: GI. The data set is classed as functional. The method in brief: as §1
In data set [9] the test system is MCF7. As to the kind of experiment: Antiproliferative activity against human MCF7 cells assessed as growth inhibition at 100 ug/mL incubated for 48 hrs by SRB assay relative to control. The data set is classed as functional. The conditions noted are these: read-out: GI. The procedure, abridged: as §1
Data set [10] relates to HCT-116. Nature of the data set: Antiproliferative activity against human HCT-116 cells assessed as growth inhibition at 100 ug/mL incubated for 48 hrs by SRB assay relative to control. The data set is classed as functional. The conditions noted are these: read-out: GI. The method in brief:
as §1

In data set [11] the test system is HepG2. Nature of the data set: Antiproliferative activity against human HepG2 cells assessed as growth inhibition at 100 ug/mL incubated for 48 hrs by SRB assay relative to control. The data set is classed as functional. The conditions noted are these: read-out: GI. The procedure, abridged: as §1
Data set [12] in a line: Antiproliferative activity against human HNO 97 cell line assessed as growth inhibition at 100 ug/mL incubated for 48 hrs by SRB assay relative to control. The data set is classed as functional. The settings on record: read-out: GI. The method in brief: as §1
Data set [13] is described as follows: Cytotoxicity against human oral epithelial cells (OEC) assessed as growth inhibition at 100 ug/mL incubated for 48 hrs by SRB assay relative to control. The data set is classed as toxicity, cell-based, Oral epithelial cell. The conditions noted are these: at 100 µg/mL, read-out: GI. The procedure, abridged: as §1

For the molecule `COc1cc(/C=N/NC(=O)c2nnn(-c3ccc([N+](=O)[O-])cc3)c2C)cc(OC)c1OC`, the inhibition at 48 h, 100 ug/mL in data set [1] amounted to 28%; in data set [13] it was 39%. The inhibition of growth at 100 µg/mL in data set [2] turned out to be 50%; in data set [3], 74%; in data set [4] it was 70%; in data set [5], 60%; in data set [6], 70%; in data set [7], 40%. Moreover, the inhibition of growth at 100 µg/mL came out at 29% in [8]; 49% in [9]; 35% in data set [10]; 44% in data set [11]; 68% in [12].

In the case of `COc1ccc(/C=N/NC(=O)c2nnn(-c3ccc(Br)cc3)c2C)cc1OC`, the inhibition at 48 h, 100 ug/mL in data set [1] came out at 20%; in data set [13] it was 28%. The inhibition of growth at 100 µg/mL in data set [2] was 77%; in [3], 53%; in data set [4], 54%; in data set [5], 40%; in data set [6], 69%; in data set [7], 42%. In addition, the inhibition of growth at 100 µg/mL in data set [8] was 65%; in data set [9], 86%; in [10], 63%; in [11] it was 59%; in data set [12], 86%.

Consider `COc1cc(/C=N/NC(=O)c2nnn(-c3ccc(Br)cc3)c2C)cc(OC)c1OC`, for which the inhibition at 48 h, 100 ug/mL in data set [1] is 51%; in data set [13], 52%. The inhibition of growth at 100 µg/mL in data set [2] amounted to 60%; in [3] it was 75%; in [4], 76%; in data set [5], 64%; in data set [6] it was 73%; in data set [7], 67%. Further, the inhibition of growth at 100 µg/mL in data set [8] is 60%; in [9] it was 72%; in [10], 82%; in data set [11], 76%; in data set [12], 68%.

Turning to `COc1cccc(/C=N/NC(=O)c2nnn(-c3ccc(F)cc3)c2C)c1OC`, the results for the inhibition at 48 h, 100 ug/mL in data set [1] and in data set [13] were 9% and 13%, respectively. Moreover, the inhibition of growth at 100 µg/mL was found to be 71% in data set [2]; 68% in data set [3]; 52% in data set [4]; 36% in [5]; 70% in data set [6]; 42% in [7]. The inhibition of growth at 100 µg/mL was determined as 45% in data set [8]; 78% in data set [9]; 64% in [10]; 49% in data set [11]; 69% in data set [12].

With `Cc1c(C(=O)N/N=C/c2ccccc2)nnn1-c1ccc(F)cc1`, the inhibition at 48 h, 100 ug/mL in [1] was 14%; in [13] it was 16%. Moreover, the inhibition of growth at 100 µg/mL turned out to be 42% in data set [2]; 37% in [3]; 44% in data set [4]; 20% in data set [5]; 70% in data set [6]; 68% in [7]. Also, the inhibition of growth at 100 µg/mL in [8] came out at 52%; in [9] it was 80%; in [10] it was 74%; in data set [11] it was 54%; in [12] it was 74%.
